Consider 31 compounds from ChEMBL document CHEMBL1157871, “Synthesis and preliminary evaluation of peptidomimetic inhibitors of human beta-secretase” (Eur J Med Chem, 2010).

The target in assay [1] is T1, Beta-secretase 1 (Homo sapiens, UniProt P56817). Put plainly: Inhibition of human recombinant BACE1 using fluorescent peptide substrate at 10 ug/ml after 5 mins. The procedure, abridged:
(§1)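 FRET assay using a peptide substrate carrying a fluorophore and quencher on either side of a β-secretase cleavage site. Recombinant human BACE-1 was diluted in 0.1 M sodium acetate (pH 4.0) and added to the samples, then shaken 5 min. Fluorogenic Peptide Substrate IV in the same buffer was added and shaken 5 min. Read-out: ex 320 nm/em 405 nm; activity taken as ΔF/min relative to standard.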

In assay [2] the target is T1, Beta-secretase 1. Put plainly: Inhibition of human recombinant BACE1 using fluorescent peptide substrate after 5 mins. In outline: as §1

T1 sequence (P56817 whole entry): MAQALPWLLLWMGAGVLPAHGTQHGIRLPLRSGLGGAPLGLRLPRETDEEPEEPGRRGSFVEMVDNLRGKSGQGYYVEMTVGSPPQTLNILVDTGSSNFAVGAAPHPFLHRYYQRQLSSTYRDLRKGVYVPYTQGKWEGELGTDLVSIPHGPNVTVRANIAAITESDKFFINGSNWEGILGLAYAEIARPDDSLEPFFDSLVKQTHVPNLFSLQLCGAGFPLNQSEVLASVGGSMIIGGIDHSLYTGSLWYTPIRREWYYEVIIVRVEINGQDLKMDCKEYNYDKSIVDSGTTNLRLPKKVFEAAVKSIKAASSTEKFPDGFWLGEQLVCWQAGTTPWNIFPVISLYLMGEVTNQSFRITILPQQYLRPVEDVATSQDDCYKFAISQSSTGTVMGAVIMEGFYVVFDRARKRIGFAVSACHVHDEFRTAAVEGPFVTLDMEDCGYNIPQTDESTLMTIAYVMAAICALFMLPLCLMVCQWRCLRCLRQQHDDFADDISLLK

Turning to `CC(C)CNC(=O)[C@H](C)C[C@H](O)[C@H](CC(C)C)NC(=O)[C@H](Cc1ccc([N+](=O)[O-])cc1)NC(=O)c1ccc2c(c1)OCO2`, at Beta-secretase 1 [1], the inhibition (as a rule, the drop in the measured response relative to a control, in per cent) was found to be 40.3%.

Take `CC(C)CNC(=O)[C@H](C)C[C@H](O)[C@H](CC(C)C)NC(=O)[C@H](Cc1ccccc1)NC(=O)[C@@H](NC(=O)OC(C)(C)C)C(C)C`: the inhibition on Beta-secretase 1 [1] was -2.37%.

As for `CC(C)[C@H](NC(=O)OC(C)(C)C)C(=O)N[C@@H](Cc1ccccc1)C(=O)N[C@@H](C(C)C)[C@@H](O)C[C@@H](C)C(=O)NCc1ccccc1`, the inhibition on Beta-secretase 1 [1] is -1.56%.

As for `CC(C)CNC(=O)[C@H](C)C[C@H](O)[C@H](CC(C)C)NC(=O)[C@H](Cc1ccccc1)NC(=O)/C=C/c1ccc(C(F)(F)F)cc1`, at Beta-secretase 1 [1], the inhibition was 59.7%. Moreover, on Beta-secretase 1 [2], the IC50 (as a rule, the point on the concentration scale where inhibition reaches its midpoint) is 19.5 µM.

With `CC(C)CNC(=O)[C@H](C)C[C@H](O)[C@H](CC(C)C)NC(=O)[C@H](Cc1ccc([N+](=O)[O-])cc1)NC(=O)/C=C/c1ccccc1`, the inhibition on Beta-secretase 1 [1] stood at 37.2%.

Turning to `CC(C)CNC(=O)[C@H](C)C[C@H](O)[C@H](CC(C)C)NC(=O)[C@H](Cc1ccccc1)NC(=O)c1ccc([N+](=O)[O-])cc1`, the inhibition on Beta-secretase 1 [1] was 1.47%. In addition, the IC50 on Beta-secretase 1 [2] was 15.7 µM.

Consider `CC(C)CNC(=O)[C@H](C)C[C@H](O)[C@H](CC(C)C)NC(=O)[C@H](Cc1ccc([N+](=O)[O-])cc1)NC(=O)c1ccc([N+](=O)[O-])cc1`, for which the inhibition at Beta-secretase 1 [1] amounted to 10.5%. Further, the IC50 at Beta-secretase 1 [2] was determined as 2.64 µM.

In the case of `CC(C)CNC(=O)[C@H](C)C[C@H](O)[C@H](CC(C)C)NC(=O)[C@H](Cc1ccc([N+](=O)[O-])cc1)NC(=O)c1ccc(Cl)cc1Cl`, the inhibition on Beta-secretase 1 [1] worked out at 22.2%. At Beta-secretase 1 [2], the IC50 came out at 4.24 µM.

On to `CC(C)CNC(=O)[C@H](C)C[C@H](O)[C@H](CC(C)C)NC(=O)[C@H](Cc1ccc([N+](=O)[O-])cc1)NC(=O)c1cccc(Cl)c1`, for which the inhibition at Beta-secretase 1 [1] worked out at 25.7%.

With `CC(C)[C@H](NC(=O)[C@H](CO)NC(=O)OC(C)(C)C)[C@@H](O)C[C@@H](C)C(=O)NCc1ccccc1`, the inhibition on Beta-secretase 1 [1] is 50.5%.

Consider `CC[C@H](C)[C@H](NC(=O)OC(C)(C)C)C(=O)N[C@@H](Cc1ccccc1)C(=O)N[C@@H](C(C)C)[C@@H](O)C[C@@H](C)C(=O)NCc1ccccc1`, for which the inhibition at Beta-secretase 1 [1] is -2.46%.

With `CC(C)CNC(=O)[C@H](C)C[C@H](O)[C@H](CC(C)C)NC(=O)[C@H](Cc1ccccc1)NC(=O)[C@H](CC(C)C)NC(=O)OC(C)(C)C`, on Beta-secretase 1 [1], the inhibition worked out at 54.6%. Further, the IC50 on Beta-secretase 1 [2] is 2.31 µM.

As to `CC(C)CNC(=O)[C@H](C)C[C@H](O)[C@H](CC(C)C)NC(=O)[C@H](Cc1ccc([N+](=O)[O-])cc1)NC(=O)/C=C/c1ccc(C(F)(F)F)cc1`, the inhibition at Beta-secretase 1 [1] was found to be 0.13%. The half-inhibitory concentration (IC50) at Beta-secretase 1 [2] is 3.79 µM.

In the case of `CC(C)CNC(=O)[C@H](C)C[C@H](O)[C@H](CC(C)C)NC(=O)[C@H](Cc1ccccc1)NC(=O)c1ccc(Cl)cc1Cl`, the inhibition at Beta-secretase 1 [1] was 20.3%.

Turning to `CC(C)[C@H](NC(=O)[C@H](Cc1ccccc1)NC(=O)OC(C)(C)C)[C@@H](O)C[C@@H](C)C(=O)NCc1ccccc1`, the inhibition at Beta-secretase 1 [1] came out at 23%.

As to `CC(C)CNC(=O)[C@H](C)C[C@H](O)[C@H](CC(C)C)NC(=O)[C@H](Cc1ccccc1)NC(=O)c1cccc(Cl)c1`, the inhibition at Beta-secretase 1 [1] came out at 16.9%.

As for `CC(C)C[C@H](NC(=O)[C@H](CO)NC(=O)/C=C/c1ccc(C(F)(F)F)cc1)[C@@H](O)C[C@@H](C)C(=O)NCc1ccccc1`, the inhibition at Beta-secretase 1 [1] was 16.4%.

Take `CC(C)CNC(=O)[C@H](C)C[C@H](O)[C@H](CC(C)C)NC(=O)[C@H](Cc1ccccc1)NC(=O)/C=C/c1ccccc1`: at Beta-secretase 1 [1], the inhibition was determined as 22.8%.

On to `CC(C)C[C@H](NC(=O)OC(C)(C)C)C(=O)N[C@@H](Cc1ccccc1)C(=O)N[C@@H](CC(C)C)[C@@H](O)C[C@@H](C)C(=O)NCc1ccccc1`, for which, at Beta-secretase 1 [1], the inhibition was found to be 0.91%.

For the compound `CC[C@H](C)[C@H](NC(=O)OC(C)(C)C)C(=O)N[C@@H](Cc1ccccc1)C(=O)N[C@@H](CC(C)C)[C@@H](O)C[C@@H](C)C(=O)NCC(C)C`, the inhibition on Beta-secretase 1 [1] is -0.71%.

`COc1ccc(CC(=O)N[C@@H](CO)C(=O)N[C@@H](CC(C)C)[C@@H](O)C[C@@H](C)C(=O)NCc2ccccc2)cc1`: the inhibition on Beta-secretase 1 [1] was determined as 25.1%.

As for `CC(C)CNC(=O)[C@H](C)C[C@H](O)[C@H](CC(C)C)NC(=O)[C@H](Cc1ccccc1)NC(=O)c1ccccc1`, the inhibition at Beta-secretase 1 [1] came to 11.2%. The IC50 on Beta-secretase 1 [2] came to 6.93 µM.

Consider `CC(C)CNC(=O)[C@H](C)C[C@H](O)[C@@H](NC(=O)[C@H](Cc1ccc([N+](=O)[O-])cc1)NC(=O)OC(C)(C)C)C(C)C`, for which the inhibition on Beta-secretase 1 [1] amounted to 30.1%.

As for `COc1ccc(C(=O)N[C@@H](Cc2ccc([N+](=O)[O-])cc2)C(=O)N[C@@H](CC(C)C)[C@@H](O)C[C@@H](C)C(=O)NCC(C)C)cc1OC`, the inhibition on Beta-secretase 1 [1] was 18.3%. Further, the IC50 on Beta-secretase 1 [2] was 3.81 µM.

`COc1ccc(C(=O)N[C@@H](Cc2ccccc2)C(=O)N[C@@H](CC(C)C)[C@@H](O)C[C@@H](C)C(=O)NCC(C)C)cc1OC`: the inhibition on Beta-secretase 1 [1] stood at 14.7%.

As to `CC(C)CNC(=O)[C@H](C)C[C@H](O)[C@@H](NC(=O)[C@H](Cc1ccccc1)NC(=O)OC(C)(C)C)C(C)C`, the inhibition at Beta-secretase 1 [1] came to 25.8%.

In the case of `CC(C)CNC(=O)[C@H](C)C[C@H](O)[C@H](CC(C)C)NC(=O)[C@H](Cc1ccccc1)NC(=O)c1cccc2ccccc12`, the inhibition on Beta-secretase 1 [1] was -0.1%. Also, the 50% inhibitory concentration (IC50) on Beta-secretase 1 [2] was determined as 4.67 µM.

Take `CC(C)CNC(=O)[C@H](C)C[C@H](O)[C@H](CC(C)C)NC(=O)[C@H](Cc1ccccc1)NC(=O)c1ccc2c(c1)OCO2`: the inhibition at Beta-secretase 1 [1] turned out to be 16.2%. Also, the half-maximal inhibitory concentration (IC50) on Beta-secretase 1 [2] is 8.07 µM.

Consider `CC(C)CNC(=O)[C@H](C)C[C@H](O)[C@H](CC(C)C)NC(=O)[C@H](Cc1ccc([N+](=O)[O-])cc1)NC(=O)c1cc([N+](=O)[O-])cc([N+](=O)[O-])c1`, for which the inhibition on Beta-secretase 1 [1] stood at 7.61%.

Turning to `CC(C)CNC(=O)[C@H](C)C[C@H](O)[C@H](CC(C)C)NC(=O)[C@H](Cc1ccc([N+](=O)[O-])cc1)NC(=O)c1cccc2ccccc12`, the inhibition at Beta-secretase 1 [1] is -4.43%.

On to `CC(C)CNC(=O)[C@H](C)C[C@H](O)[C@H](CC(C)C)NC(=O)[C@H](Cc1ccccc1)NC(=O)c1cc([N+](=O)[O-])cc([N+](=O)[O-])c1`, for which the inhibition on Beta-secretase 1 [1] amounted to 0.91%.
